Experimental data published in ChEMBL document CHEMBL2086304, “Synthesis and in vitro antimycobacterial and isocitrate lyase inhibition properties of novel 2-methoxy-2'-hydroxybenzanilides, their thioxo analogues and benzoxazoles” (Eur J Med Chem, 2012).
In brackets after ≈: the same amount, converted by molar mass.

Tests used:
[1] = test system: Mycobacterium tuberculosis; assay: Antimycobacterial activity against Mycobacterium tuberculosis 331/88 after 14 days by micromethod; type: functional; settings: 331/88, 336 h
Method in brief: (§1)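 Inocula: M. tuberculosis My 331/88 at 10^-3 dilution, M. avium My 330/88 at 10^-5, M. kansasii My 235/80 and clinical isolate 6509/96 at 10^-4. Compounds added in DMSO at 1000 down to 0.5 (twofold series). Read at 14 and 21 days, plus 7 days for M. kansasii. MIC taken as lowest concentration inhibiting growth.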

[2] = test system: Mycobacterium tuberculosis; assay: Antimycobacterial activity against Mycobacterium tuberculosis 331/88 after 21 days by micromethod; type: functional; settings: 331/88, 504 h; method in brief: as §1
Mycobacterium avium [3] = assay: Antimycobacterial activity against isoniazid resistance Mycobacterium avium 330/88 after 14 days by micromethod; type: functional; settings: 330/88, 336 h; method in brief: as §1
Mycobacterium avium [4] = assay: Antimycobacterial activity against isoniazid resistance Mycobacterium avium 330/88 after 21 days by micromethod; type: functional; settings: 330/88, 504 h; method in brief: as §1
Mycobacterium kansasii [5] = assay: Antimycobacterial activity against Mycobacterium kansasii 6509/96 clinical isolate after 7 days by micromethod; type: functional; settings: 6509/96, 168 h; method in brief: as §1
Mycobacterium kansasii [6] = assay: Antimycobacterial activity against isoniazid resistance Mycobacterium kansasii 225/80 after 14 days by micromethod; type: functional; settings: 225/80, 336 h
Mycobacterium kansasii [7] = assay: Antimycobacterial activity against isoniazid resistance Mycobacterium kansasii 225/80 after 21 days by micromethod; type: functional; settings: 225/80, 504 h
Mycobacterium kansasii [8] = assay: Antimycobacterial activity against Mycobacterium kansasii 6509/96 clinical isolate after 14 days by micromethod; type: functional; settings: 6509/96, 336 h; method in brief: as §1
Mycobacterium kansasii [9] = assay: Antimycobacterial activity against Mycobacterium kansasii 6509/96 clinical isolate after 21 days by micromethod; type: functional; settings: 6509/96, 504 h; method in brief: as §1
[10] = target: T1, Isocitrate lyase (Mycobacterium tuberculosis) (UniProt P9WKK7); assay: Inhibition of Mycobacterium tuberculosis H37Rv isocitrate lyase expressed in Escherichia coli HB101 at 10 umol/L
T1 sequence (whole entry): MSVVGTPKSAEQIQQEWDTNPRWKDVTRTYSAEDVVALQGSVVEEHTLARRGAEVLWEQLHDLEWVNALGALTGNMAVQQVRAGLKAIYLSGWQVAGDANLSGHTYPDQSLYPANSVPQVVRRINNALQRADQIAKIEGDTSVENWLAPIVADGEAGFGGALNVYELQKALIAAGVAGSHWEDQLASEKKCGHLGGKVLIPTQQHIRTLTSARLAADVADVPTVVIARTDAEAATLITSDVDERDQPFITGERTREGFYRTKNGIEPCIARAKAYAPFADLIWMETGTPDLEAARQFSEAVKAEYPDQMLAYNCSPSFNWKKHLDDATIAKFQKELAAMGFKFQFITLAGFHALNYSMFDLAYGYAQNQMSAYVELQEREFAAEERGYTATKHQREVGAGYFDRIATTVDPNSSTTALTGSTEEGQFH
Method in brief: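 Isocitrate lyase assayed per Dixon–Kornberg in 96-well format. Buffer: 50 mmol/L KH2PO4, 4 mmol/L MgCl2, 4 mmol/L phenylhydrazine, 12 mmol/L cysteine, pH 7.0. Glyoxylate phenylhydrazone read at 324 nm. Compounds added in DMSO, with DMSO-alone inhibition subtracted.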

Mycobacterium kansasii [11] = assay: Antimycobacterial activity against isoniazid resistance Mycobacterium kansasii 225/80 after 7 days by micromethod; type: functional; settings: 225/80, 168 h
HepG2 = assay: Cytotoxicity against human HepG2 cells after 24 hrs by CellTiter-96 cell viability assay; type: functional, cell-based; settings: HepG2, 24 h
Method in brief: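 Hep G2 human hepatic cells (passage 12), 10,000 per well, grown 24 h at 37 °C, 5% CO2 in MEM with 1% glutamine, 10% FBS and 1% nonessential amino acids. Compounds in DMSO at eight increasing concentrations, quadruplicate, 24 h at 37 °C. Kit reagent added, 1.5 h at 37 °C, absorbance 490 nm. IC50 is the concentration reducing viability to 50% of control.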

[12] = Selectivity index, ratio of IC50 for human HepG2 cells to MIC for Mycobacterium tuberculosis 331/88 after 14 days; type: functional
Method in brief: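 Cytotoxicity in Hep G2 cells (passage 12), 10,000 cells/well, in MEM with 10% FBS, 1% glutamine and 1% nonessential amino acids. Cells preincubated 24 h, 37 °C, 5% CO2. Compounds in DMSO at eight concentrations in quadruplicate, 24 h. MTS-type reagent added for 1.5 h, A490 read, IC50 taken at 50% viability. SI = this IC50 over the 14-day M. tuberculosis MIC.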

Structure (SMILES) | MIC [1] [µM] | MIC [2] [µM] | MIC (Mycobacterium avium [3]) [µM] | MIC (Mycobacterium avium [4]) [µM] | MIC (Mycobacterium kansasii [5]) [µM] | MIC (Mycobacterium kansasii [6]) [µM] | MIC (Mycobacterium kansasii [7]) [µM] | MIC (Mycobacterium kansasii [8]) [µM] | MIC (Mycobacterium kansasii [9]) [µM] | inhibition [10] [%] | MIC (Mycobacterium kansasii [11]) [µM] | IC50 (HepG2) [µM] | Selectivity Index [12]
COc1ccc(Cl)cc1C(=O)Nc1ccc(C(F)(F)F)cc1OC(=O)c1cc(Cl)ccc1OC | 250 (≈ 129 µg/mL) | 250 (≈ 129 µg/mL) | 62.5 (≈ 32.1 µg/mL) | 62.5 (≈ 32.1 µg/mL) | 8 (≈ 4.11 µg/mL) | 8 (≈ 4.11 µg/mL) | 16 (≈ 8.23 µg/mL) | 8 (≈ 4.11 µg/mL) | 8 (≈ 4.11 µg/mL) | 9 |  |  | 
COc1cc(Cl)ccc1-c1nc2ccc(Br)cc2o1 | 125 (≈ 42.3 µg/mL) | 125 (≈ 42.3 µg/mL) | 125 (≈ 42.3 µg/mL) | 125 (≈ 42.3 µg/mL) | 125 (≈ 42.3 µg/mL) | 125 (≈ 42.3 µg/mL) | 125 (≈ 42.3 µg/mL) | 125 (≈ 42.3 µg/mL) | 125 (≈ 42.3 µg/mL) | 0 | 125 (≈ 42.3 µg/mL) |  | 
COc1cc(Cl)ccc1-c1nc2cc(Br)ccc2o1 | 250 (≈ 84.6 µg/mL) | 250 (≈ 84.6 µg/mL) | 250 (≈ 84.6 µg/mL) | 250 (≈ 84.6 µg/mL) | 250 (≈ 84.6 µg/mL) | 250 (≈ 84.6 µg/mL) | 250 (≈ 84.6 µg/mL) | 250 (≈ 84.6 µg/mL) | 250 (≈ 84.6 µg/mL) | 0 | 250 (≈ 84.6 µg/mL) |  | 
COc1ccc(Cl)cc1-c1nc2ccc(C(F)(F)F)cc2o1 | 62.5 (≈ 20.5 µg/mL) | 62.5 (≈ 20.5 µg/mL) | 250 (≈ 81.9 µg/mL) | 250 (≈ 81.9 µg/mL) | 62.5 (≈ 20.5 µg/mL) | 250 (≈ 81.9 µg/mL) | 250 (≈ 81.9 µg/mL) | 62.5 (≈ 20.5 µg/mL) | 62.5 (≈ 20.5 µg/mL) | 0 | 250 (≈ 81.9 µg/mL) |  | 
COc1cc(Cl)ccc1-c1nc2ccc(Cl)cc2o1 | 125 (≈ 36.8 µg/mL) | 125 (≈ 36.8 µg/mL) | 62.5 (≈ 18.4 µg/mL) | 62.5 (≈ 18.4 µg/mL) | 62.5 (≈ 18.4 µg/mL) | 62.5 (≈ 18.4 µg/mL) | 62.5 (≈ 18.4 µg/mL) | 62.5 (≈ 18.4 µg/mL) | 62.5 (≈ 18.4 µg/mL) | 0 | 62.5 (≈ 18.4 µg/mL) |  | 
COc1ccc(Cl)cc1C(=O)Nc1ccc(C(F)(F)F)cc1O | 500 (≈ 173 µg/mL) | 500 (≈ 173 µg/mL) | 62.5 (≈ 21.6 µg/mL) | 62.5 (≈ 21.6 µg/mL) | 250 (≈ 86.4 µg/mL) | 250 (≈ 86.4 µg/mL) | 250 (≈ 86.4 µg/mL) | 250 (≈ 86.4 µg/mL) | 250 (≈ 86.4 µg/mL) | 2 |  | 4.91 | 0.01
COc1cc(Cl)ccc1C(=O)Nc1cc(C(F)(F)F)ccc1O | 250 (≈ 86.4 µg/mL) | 250 (≈ 86.4 µg/mL) | 250 (≈ 86.4 µg/mL) | 250 (≈ 86.4 µg/mL) | 250 (≈ 86.4 µg/mL) | 250 (≈ 86.4 µg/mL) | 250 (≈ 86.4 µg/mL) | 250 (≈ 86.4 µg/mL) | 250 (≈ 86.4 µg/mL) | 0 | 250 (≈ 86.4 µg/mL) | 25.4 | 0.1
COc1ccc(Cl)cc1-c1nc2cc(Cl)ccc2o1 | 125 (≈ 36.8 µg/mL) | 125 (≈ 36.8 µg/mL) | 250 (≈ 73.5 µg/mL) | 250 (≈ 73.5 µg/mL) | 250 (≈ 73.5 µg/mL) | 250 (≈ 73.5 µg/mL) | 250 (≈ 73.5 µg/mL) | 250 (≈ 73.5 µg/mL) | 250 (≈ 73.5 µg/mL) | 0 | 250 (≈ 73.5 µg/mL) |  | 
NNC(=O)c1ccncc1 [ISONIAZID] | 0.5 (≈ 0.0686 µg/mL) | 0.5 (≈ 0.0686 µg/mL) | > 250 | > 250 | 4 (≈ 0.549 µg/mL) | > 250 | > 250 | 4 (≈ 0.549 µg/mL) | 4 (≈ 0.549 µg/mL) |  | > 250 |  | 
COc1ccc(Cl)cc1C(=O)Nc1cc(Cl)ccc1O | 16 (≈ 4.99 µg/mL) | 32 (≈ 9.99 µg/mL) | 125 (≈ 39 µg/mL) | 125 (≈ 39 µg/mL) | 8 (≈ 2.5 µg/mL) | 16 (≈ 4.99 µg/mL) | 16 (≈ 4.99 µg/mL) | 16 (≈ 4.99 µg/mL) | 16 (≈ 4.99 µg/mL) | 0 | 4 (≈ 1.25 µg/mL) |  | 
COc1ccc(Cl)cc1C(=S)Nc1ccc(C(F)(F)F)cc1O | 62.5 (≈ 22.6 µg/mL) | 62.5 (≈ 22.6 µg/mL) | 32 (≈ 11.6 µg/mL) | 62.5 (≈ 22.6 µg/mL) | 32 (≈ 11.6 µg/mL) | 62.5 (≈ 22.6 µg/mL) | 62.5 (≈ 22.6 µg/mL) | 62.5 (≈ 22.6 µg/mL) | 62.5 (≈ 22.6 µg/mL) | 21 |  | 3.69 | 0.06
